In brackets after ≈: the same amount, converted by molar mass.
How the values were obtained:
Assay type in all cases: functional
[1] = system: Mycolicibacterium smegmatis; test: Antimicrobial activity against Mycobacterium smegmatis ATCC 19420 after 7 days by resazurin assay; conditions: ATCC 19420, 168 h
In short: (§1)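 Resazurin microplate assay. Culture added to fresh medium in 96-well plates. Compound stocks 2 mg/mL in DMF. DMF-only controls, with rifampicin and isoniazid as references. Incubated 7 days at 37 °C, then 0.01% resazurin in water added. Blue-to-pink change read after 1 h at 37 °C. MIC taken as the lowest concentration preventing the colour change.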

[2] = system: Escherichia coli; test: Antimicrobial activity against Escherichia coli ATCC 25922 after 18 to 48 hrs by serial dilution method
[3] = system: Mycobacterium tuberculosis; test: Antimicrobial activity against Mycobacterium tuberculosis H37Rv ATCC 27294 assessed as growth inhibition after 7 days by resazurin assay
[4] = system: Mycobacterium tuberculosis; test: Antimicrobial activity against Mycobacterium tuberculosis H37Rv ATCC 27294 after 7 days by resazurin assay; conditions: H37Rv ATCC 27294, 168 h
In short: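 M. tuberculosis H37Rv ATCC 27294 culture diluted into fresh medium in 96-well microtitre plates. Compounds were taken from 2 mg/mL stocks in DMF, with DMF-only control tubes and rifampicin and isoniazid as references. Plates were incubated 37 °C for 7 days, then 0.01% aqueous resazurin was added and read after 1 h at 37 °C. MIC is the lowest concentration preventing the blue-to-pink change.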

[5] = system: Pseudomonas aeruginosa; test: Antimicrobial activity against Pseudomonas aeruginosa ATCC 27853 after 18 to 48 hrs by serial dilution method
[6] = system: Mycolicibacterium fortuitum; test: Antimicrobial activity against Mycobacterium fortuitum ATCC 19542 after 7 days by resazurin assay; conditions: ATCC 19542, 168 h; in short: as §1
[7] = system: Staphylococcus aureus; test: Antimicrobial activity against Staphylococcus aureus ATCC 25923 after 18 to 48 hrs by serial dilution method
[8] = system: Streptococcus pyogenes; test: Antimicrobial activity against Streptococcus pyogenes clinical isolate after 18 to 48 hrs by serial dilution method
[9] = system: Klebsiella pneumoniae; test: Antimicrobial activity against Klebsiella pneumoniae clinical isolate after 18 to 48 hrs by serial dilution method

Structure (SMILES) | MIC [1] [µg/mL] | MIC [2] [µg/mL] | growth inhibition (GI) [3] [%] | MIC [4] [µg/mL] | MIC [5] [µg/mL] | MIC [6] [µg/mL] | MIC [7] [µg/mL] | MIC [8] [µg/mL] | MIC [9] [µg/mL]
COc1ccc2nc(C)cc(N3CC(CNC(=O)C4CCC4)OC3=O)c2c1 (stereo not given) | 100 (≈ 271 µM) | 1.6 (≈ 4.33 µM) | 85 | 2.5 (≈ 6.77 µM) | 3.12 (≈ 8.46 µM) | 100 (≈ 271 µM) | 1.6 (≈ 4.33 µM) | 1.6 (≈ 4.33 µM) | 6.25 (≈ 16.9 µM)
O=C(O)c1cn(C2CC2)c2cc(N3CCNCC3)c(F)cc2c1=O [CIPROFLOXACIN] | – | 0.025 (≈ 0.0754 µM) | – | – | 0.4 (≈ 1.21 µM) | – | 1 (≈ 3.02 µM) | – | –
CCN(CC)CC1CN(CC(=O)Nc2cc(C)nc3ccc(OC)cc23)C(=O)O1 (stereo not given) | 10 (≈ 25 µM) | 0.4 (≈ 0.999 µM) | 90 | 1 (≈ 2.5 µM) | 0.4 (≈ 0.999 µM) | 10 (≈ 25 µM) | 1.6 (≈ 4 µM) | 3.12 (≈ 7.8 µM) | 0.1 (≈ 0.25 µM)
COc1ccc2nc(C)cc(NC(=O)CN3CC(CNC4CC4)OC3=O)c2c1 (stereo not given) | 100 (≈ 260 µM) | > 12.5 | 90 | 10 (≈ 26 µM) | 1.6 (≈ 4.16 µM) | 100 (≈ 260 µM) | 1.6 (≈ 4.16 µM) | 3.12 (≈ 8.13 µM) | > 12.5
COc1ccc2nc(C)cc(N3CC(CNC(=O)c4ccccc4)OC3=O)c2c1 (stereo not given) | 100 (≈ 255 µM) | > 12.5 | 0 | 100 (≈ 255 µM) | > 12.5 | 100 (≈ 255 µM) | 3.12 (≈ 7.98 µM) | 3.12 (≈ 7.98 µM) | 6.25 (≈ 16 µM)
COc1ccc2nc(C)cc(N3CC(CNC(C)=O)OC3=O)c2c1 (stereo not given) | 2.5 (≈ 7.59 µM) | 0.2 (≈ 0.607 µM) | 95 | 0.625 (≈ 1.9 µM) | 0.4 (≈ 1.21 µM) | 10 (≈ 30.4 µM) | 0.8 (≈ 2.43 µM) | 0.2 (≈ 0.607 µM) | 0.1 (≈ 0.304 µM)
COc1ccc2nc(C)cc(N3CC(CNC(=O)c4ccc(Cl)cc4)OC3=O)c2c1 (stereo not given) | 100 (≈ 235 µM) | 3.12 (≈ 7.34 µM) | 85 | 100 (≈ 235 µM) | 6.25 (≈ 14.7 µM) | 100 (≈ 235 µM) | 1.6 (≈ 3.76 µM) | 3.12 (≈ 7.34 µM) | 6.25 (≈ 14.7 µM)
COc1ccc2nc(C)cc(N3CC(CNC(=O)c4ccc(F)cc4)OC3=O)c2c1 (stereo not given) | 10 (≈ 24.4 µM) | 0.2 (≈ 0.488 µM) | 90 | 1 (≈ 2.44 µM) | 0.4 (≈ 0.977 µM) | 10 (≈ 24.4 µM) | 0.8 (≈ 1.95 µM) | 0.4 (≈ 0.977 µM) | 0.1 (≈ 0.244 µM)
COc1ccc2nc(C)cc(NC(=O)CN3CC(CNCC4CCCCC4)OC3=O)c2c1 (stereo not given) | 100 (≈ 227 µM) | 6.25 (≈ 14.2 µM) | 0 | 100 (≈ 227 µM) | > 12.5 | 100 (≈ 227 µM) | 6.25 (≈ 14.2 µM) | 1.6 (≈ 3.63 µM) | 6.25 (≈ 14.2 µM)
COc1ccc(C(=O)NCC2CN(c3cc(C)nc4ccc(OC)cc34)C(=O)O2)c(C)c1 (stereo not given) | 100 (≈ 230 µM) | 1.6 (≈ 3.67 µM) | 85 | 1 (≈ 2.3 µM) | 3.12 (≈ 7.18 µM) | 100 (≈ 230 µM) | 0.8 (≈ 1.84 µM) | 1.6 (≈ 3.67 µM) | 0.8 (≈ 1.84 µM)
COc1ccc2nc(C)cc(N3CC(CNC(=O)c4ccc(C(F)(F)F)cc4)OC3=O)c2c1 (stereo not given) | 10 (≈ 21.8 µM) | 0.4 (≈ 0.871 µM) | 90 | 0.625 (≈ 1.36 µM) | 0.4 (≈ 0.871 µM) | 2.5 (≈ 5.44 µM) | 0.8 (≈ 1.74 µM) | 0.4 (≈ 0.871 µM) | 0.8 (≈ 1.74 µM)
CCc1ccc(C(=O)NCC2CN(c3cc(C)nc4ccc(OC)cc34)C(=O)O2)cc1 (stereo not given) | 100 (≈ 238 µM) | 3.12 (≈ 7.45 µM) | 0 | 100 (≈ 238 µM) | > 12.5 | 100 (≈ 238 µM) | 1.6 (≈ 3.81 µM) | 6.25 (≈ 14.9 µM) | 1.6 (≈ 3.81 µM)
COc1ccc2nc(C)cc(NC(=O)CN3CC(CN4CCN(C(C)(C)C)CC4)OC3=O)c2c1 (stereo not given) | 100 (≈ 213 µM) | 1.6 (≈ 3.41 µM) | 0 | 100 (≈ 213 µM) | 0.8 (≈ 1.7 µM) | 100 (≈ 213 µM) | 1.6 (≈ 3.41 µM) | 0.8 (≈ 1.7 µM) | 1.6 (≈ 3.41 µM)
COc1ccc2nc(C)cc(NC(=O)CN3CC(CN4CCOCC4)OC3=O)c2c1 (stereo not given) | 10 (≈ 24.1 µM) | 0.1 (≈ 0.241 µM) | 95 | 1 (≈ 2.41 µM) | 0.4 (≈ 0.965 µM) | 10 (≈ 24.1 µM) | 0.8 (≈ 1.93 µM) | 0.2 (≈ 0.483 µM) | 0.1 (≈ 0.241 µM)
